Test results taken from ChEMBL document CHEMBL1140227, “Histone deacetylase inhibitors through click chemistry” (J Med Chem, 2008).

Legend:
Format in all cases: functional
HCT-116 = assay: Growth inhibition of human HCT116 cells at 10 uM relative to control; settings: values are per cent of control
In short: (§1)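 Single-dose preliminary screen in the NCI human cancer cell line panel, run by the NIH. Percent inhibition of cell line growth was calculated by comparison with untreated samples.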

HCT-15 = assay: Growth inhibition of human HCT15 cells at 10 uM relative to control; settings: values are per cent of control; in short: as §1
HT-29 = assay: Growth inhibition of human HT-29 cells at 10 uM relative to control; settings: values are per cent of control; in short: as §1
KM12 = assay: Growth inhibition of human KM12 cells at 10 uM relative to control; settings: values are per cent of control; in short: as §1
SW-620 = assay: Growth inhibition of human SW620 cells at 10 uM relative to control; settings: values are per cent of control
In short: (§2)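 Single-dose NCI human tumour cell line screen, run by the NIH. Percent inhibition of cell line growth was calculated by comparison with untreated samples.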

BT-549 = assay: Growth inhibition of human BT549 cells at 10 uM relative to control; settings: values are per cent of control; in short: as §1
[1] = Growth inhibition of human Hs 578T cells at 10 uM relative to control; settings: values are per cent of control; in short: as §1
MCF7 = assay: Growth inhibition of human MCF7 cells at 10 uM relative to control; settings: values are per cent of control; in short: as §1
MDA-MB-231 = assay: Growth inhibition of human MDA-MB-231 cells at 10 uM relative to control; settings: values are per cent of control; in short: as §1
MDA-MB-435 = assay: Growth inhibition of human MDA-MB-435 cells at 10 uM relative to control; settings: values are per cent of control; in short: as §1
MDA-MB-468 = assay: Growth inhibition of human MDA-MB-468 cells at 10 uM relative to control; settings: values are per cent of control; in short: as §1
NCI/ADR-RES = assay: Growth inhibition of human NCI/ADR-RES cells at 10 uM relative to control; settings: values are per cent of control; in short: as §1
T47D = assay: Growth inhibition of human T47D cells at 10 uM relative to control; settings: values are per cent of control; in short: as §2
IGROV-1 = assay: Growth inhibition of human IGROV1 cells at 10 uM relative to control; settings: values are per cent of control; in short: as §1
OVCAR-3 = assay: Growth inhibition of human OVCAR-3 cells at 10 uM relative to control; settings: values are per cent of control; in short: as §1
OVCAR-4 = assay: Growth inhibition of human OVCAR4 cells at 10 uM relative to control; settings: values are per cent of control; in short: as §1
OVCAR-5 = assay: Growth inhibition of human OVCAR5 cells at 10 uM relative to control; settings: values are per cent of control; in short: as §1
OVCAR-8 = assay: Growth inhibition of human OVCAR8 cells at 10 uM relative to control; settings: values are per cent of control; in short: as §1
CCRF-CEM = assay: Growth inhibition of human CCRF-CEM cells at 10 uM relative to control; settings: values are per cent of control; in short: as §1
HL-60(TB) = assay: Growth inhibition of human HL-60(TB) cells at 10 uM relative to control; settings: read-out: INH
In short: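 Single-dose cell line screen run by the NCI (NIH) in its human cancer cell line panel, which includes the leukemia line HL-60(TB). Percent growth inhibition was calculated by comparison with untreated samples.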

K562 = assay: Growth inhibition of human K562 cells at 10 uM relative to control; settings: values are per cent of control; in short: as §1
MOLT-4 = assay: Growth inhibition of human MOLT4 cells at 10 uM relative to control; settings: values are per cent of control; in short: as §1
[2] = Growth inhibition of human RPMI8266 cells at 10 uM relative to control; settings: values are per cent of control; in short: as §1
786-0 = assay: Growth inhibition of human 786-0 cells at 10 uM relative to control; settings: values are per cent of control; in short: as §1
A498 = assay: Growth inhibition of human A498 cells at 10 uM relative to control; settings: values are per cent of control; in short: as §1
ACHN = assay: Growth inhibition of human ACHN cells at 10 uM relative to control; settings: values are per cent of control; in short: as §1
CAKI-1 = assay: Growth inhibition of human Caki1 cells at 10 uM relative to control; settings: values are per cent of control; in short: as §1
SN12C = assay: Growth inhibition of human SN12C cells at 10 uM relative to control; settings: values are per cent of control; in short: as §1
TK-10 = assay: Growth inhibition of human TK10 cells at 10 uM relative to control; settings: values are per cent of control; in short: as §2
UO-31 = assay: Growth inhibition of human UO31 cells at 10 uM relative to control; settings: values are per cent of control; in short: as §2
LOX IMVI = assay: Growth inhibition of human LOXIMVI cells at 10 uM relative to control; settings: values are per cent of control; in short: as §1
M14 = assay: Growth inhibition of human M14 cells at 10 uM relative to control; settings: values are per cent of control; in short: as §1
Malme-3M = assay: Growth inhibition of human MALME-3M cells at 10 uM relative to control; settings: values are per cent of control; in short: as §1

For `O=C(/C=C/c1cn(C/C=C/c2ccccc2)nn1)NO`, the growth, % of control at 10 µM (HCT-116) was -69%, the growth, % of control at 10 µM (HCT-15) was 9.7% and the growth, % of control at 10 µM (HT-29) was 12%. The growth, % of control at 10 µM (KM12) was 8.61%, the growth, % of control at 10 µM (SW-620) was -61.5% and the growth, % of control at 10 µM (BT-549) was 43.3%. It also gave a growth, % of control at 10 µM [1] of 26%, a growth, % of control at 10 µM (MCF7) of 13.6% and a growth, % of control at 10 µM (MDA-MB-231) of 20.9%. The growth, % of control at 10 µM (MDA-MB-435) was 21.3%, the growth, % of control at 10 µM (MDA-MB-468) was 45.8% and the growth, % of control at 10 µM (NCI/ADR-RES) was -14.2%. The growth, % of control at 10 µM (T47D) was -11.9%, the growth, % of control at 10 µM (IGROV-1) was -13.8% and the growth, % of control at 10 µM (OVCAR-3) was -16.2%. For the same compound, the growth, % of control at 10 µM (OVCAR-4) was 55.7%, the growth, % of control at 10 µM (OVCAR-5) was 1.43% and the growth, % of control at 10 µM (OVCAR-8) was 1.24%. The growth, % of control at 10 µM (CCRF-CEM) was 9.16%, the growth, % of control at 10 µM (HL-60(TB)) was -5.68% and the growth, % of control at 10 µM (K562) was -10.9%. For the same compound, the growth, % of control at 10 µM (MOLT-4) was -7.12%, the growth, % of control at 10 µM [2] was -13.9% and the growth, % of control at 10 µM (786-0) was -36.1%. For the same compound, the growth, % of control at 10 µM (A498) was -74.4%, the growth, % of control at 10 µM (ACHN) was -51.2% and the growth, % of control at 10 µM (CAKI-1) was 7.42%. The growth, % of control at 10 µM (SN12C) was 25%, the growth, % of control at 10 µM (TK-10) was -8.37% and the growth, % of control at 10 µM (UO-31) was 0.73%. For the same compound, the growth, % of control at 10 µM (LOX IMVI) was -72.6%, the growth, % of control at 10 µM (M14) was 1.63% and the growth, % of control at 10 µM (Malme-3M) was -28.7%.
